Most compounds without a hit are left out; they make up all but 12% or so of the library.
Autophagy HCS: autophagy modulators in MEF cells, primary screen, imaging, high-content, MEF GFP-LC3; MEF GFP-LC3 puncta imaging; test concentration mostly 10 µM; hit rate 0.98% among 190,000; calls only at 10 µM (by protocol); AID 463193, 2010;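 active means percentage of spot-positive cells more than 3 SD above its plate mean, without a fluorescence outlier flag or 80% toxicity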
L major viab: Leishmania major promastigote growth inhibition, primary screen; Leishmania major promastigotes, resazurin fluorescence viability; inhibition, % at 10 µM; hit rate 9% among 200,000; AID 1063, 2008; in the data active means inhibition above about 50%;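 further: promastigotes grown with compound for 44 hours at 28 °C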
Dynein transport: inhibitors of GR-EGFP nuclear translocation, primary screen, dynein cargo transport inhibitor project, imaging, high-content, 3617.4 mouse cells | hit rate 0.47% among 220,000 | z-score, hits read low | test concentration mostly 20 µM; stimulated with dexamethasone, 1 µM; active compounds read low;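 active means plate z-score of nuclear minus cytoplasmic receptor signal below a set negative limit, without overly bright fluorescence or cell loss, cut at about -3.5 in these data, passing the limit was not always enough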;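 further: z-score of nuclear minus cytoplasmic ring GR-EGFP intensity difference per well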
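Buffer or medium: Induction medium lacking tetracycline, stripped serum | Also added: Dexamethasone agonist, 1.0 µM final, for 30 min | Timing: 48 h induction, 1 h compound, 30 min dex at 37 °C | Detection: Formaldehyde fixation, Hoechst nuclear stain, 10x automated fluorescence imaging | Measure: Nuclear versus cytoplasmic GR-EGFP signal, averaged per well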
b-catenin transl: modulators of beta-catenin nuclear translocation, primary screen, imaging, HeLa cells, immunofluorescence, high-content; AID 1665, 2009; nuclear translocation activity, % at 5 µM; hit rate 0.3% among 190,000;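 active means nuclear translocation activity above 50% at 5 µM, with a well cell count of 50 or more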;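 further: per-cell ratio of nuclear to cytoplasmic median beta-catenin stain intensity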
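Assay system: human HeLa cells, native beta-catenin; doses: 5 µM primary, 0.02–20 µM confirmation; incubation: compound treatment 24 h, 37°C, 5% CO2; technique: fluorescence imaging of beta-catenin antibody stain plus DAPI; measure: % activation, nuclear-to-cytoplasmic median beta-catenin signal ratio per cell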
MT stabilizer: microtubule stabilizers in HeLa cells, primary screen, imaging, high-content imaging; % tubulin-high responders, % at 10 µM; hit rate 0.83% among 200,000; AID 2205, 2009; HeLa tubulin immunostaining HCS, 24 h; share of cells brighter than vehicle mean+2SD;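 active means plate Z-score above 3 for both tubulin-high and condensed-nucleus cell shares, with cell loss under 80%, at 10 µM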;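 further: anti alpha tubulin signal scored within the nucleus-defined area of each cell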
CHOP inh: inhibitors of CHOP promoter induction, primary screen, cell-based, unfolded protein response, luciferase reporter. CHO-K1 CHOP-promoter luciferase, tunicamycin-induced, 15-18 h. inhibition, % at 10 µM. hit rate 3.8% among 220,000;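 active means compounds that reduced the stress-induced luciferase reporter signal by more than about 70% of percent inhibition, limit read from the data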
CHOP inh conf: retest of CHOP induction inhibitors, confirmation, cell-based; shares compounds with CHOP inh; CHO-CHOP promoter luciferase reporter, tunicamycin-induced, luminescence; inhibition, % at 10 µM; hit rate 45% among 2,100; AID 504437, 2011;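 active means mean of three repeat readings of reporter signal inhibition above a set limit, cut at about 70% in these data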
Hits are given with their value; n = inactive; x = no result shown.

SMILES | Autophagy HCS | L major viab | Dynein transport | b-catenin transl | MT stabilizer | CHOP inh | CHOP inh conf
O=[N+]([O-])c1cccnc1N1CCC(c2cc(-c3cccc(C(F)(F)F)c3)n[nH]2)CC1 | n | n | n | n | n | 103 | n
NC(=O)C1CCN(C(=O)N2c3ccccc3Sc3ccccc32)CC1 | n | n | n | n | n | n | x
CC(NCc1ccc(OCc2ccc(Cl)cc2)cc1)C(O)c1ccccc1 (stereo unspecified) | n | 100.4 | n | n | n | 104.9 | n
CCCOC(=O)c1ccc(Oc2cn[nH]c2-c2ccc(OC)cc2O)cc1 | n | 85 | n | n | n | 106 | 116
Cc1ccc(NC(=O)CSc2nc3ccccc3c3nc(CCc4c(C)n[nH]c4C)nn23)cc1F | n | n | n | x | n | 108 | 79
CC(C)(C)C1CCc2onc(C(=O)O)c2C1 (stereo unspecified) | n | n | n | n | n | n | x
CCOc1cc(C2c3c(oc4ccccc4c3=O)C(=O)N2c2nccs2)ccc1O (stereo unspecified) | x | x | n | n | x | 104 | n
CCOC(=O)C1=C(Cc2ccc(C)cc2)C(=O)c2ccccc2C1=O | n | n | n | x | n | 103.9 | n
CCCCCCn1c(CN2CCN(Cc3ccccc3)CC2)nc2c1c(=O)n(C)c(=O)n2C | n | n | n | n | n | 100 | 120
COc1cc(OC)c(NC(C)C(=O)N2CCCC2)cc1Cl (stereo unspecified) | n | n | n | n | n | n | x
NC(=O)Nc1ccc(C(=O)OCC(=O)NC2CCCCC2)cc1 | n | n | n | n | n | n | x
CCOC(=O)c1cc([N+](=O)[O-])c([N+](=O)[O-])cc1NC(C)=O | n | 71 | n | n | n | 107 | 91
CCc1ccc(S(=O)(=O)/N=C2/C=C(Sc3ncn[nH]3)C(=O)c3ccccc32)cc1 | n | 100 | -6.7 | n | n | 108 | n
CC1=NCCN1CCNC(=O)Nc1ccc(F)cc1 | x | x | n | n | x | n | x
COc1ccccc1NC(=O)N1c2ccccc2NC(=O)CC1C (stereo unspecified) | x | x | n | n | x | n | x
Cc1ccc(OCC(=O)N2N=C(C(F)(F)F)CC2(O)C(C)(C)C)cc1C (stereo unspecified) | n | n | n | n | n | 103 | 116
O=C(CSc1ccc(C(F)(F)F)cc1[N+](=O)[O-])Nc1ccccc1 | n | n | n | n | n | 97 | n
O=C(CSc1ccc(Cl)cc1)Nc1ccc(N2CCN(c3ccccc3)CC2)c(F)c1 | n | n | n | x | n | n | x
O=C(NCCc1csc(-c2ccc(C(F)(F)F)cc2)n1)c1cccs1 | n | n | n | n | n | n | x
O=C(CSC1=NS(=O)(=O)c2ccccc21)Nc1ccccc1 | n | n | n | x | n | 106 | n
Cc1nc(N2CCN(c3ccccc3)CC2)[nH]c(=O)c1Cc1cccc2ccccc12 | n | n | n | n | n | 97 | n
O=C(Nc1ccc(F)cc1)N1CCn2c(nc3ccccc32)C1 | n | n | n | n | n | 98 | n
O=c1[nH]c(=O)n(C2CCCO2)cc1Br (stereo unspecified) | n | n | n | n | n | n | x
CCOc1ccc(-n2c(SCC(=O)Nc3cc(C)on3)nc3c([nH]c4ccccc43)c2=O)cc1 | n | n | n | n | n | n | x
Cc1ccc(CSc2nc3ccncc3n2CC(=O)Nc2cc(C)cc(C)c2)cc1 | n | n | n | n | n | 96 | n
SMILES | Autophagy HCS | L major viab | Dynein transport | b-catenin transl | MT stabilizer | CHOP inh | CHOP inh conf
COc1cc(/C=C(/C#N)c2nc3ccccc3c(=O)[nH]2)ccc1O | n | n | n | n | n | 101.9 | 112.0
C=C(C)COc1ccc(-c2[nH]ncc2-c2ccccc2OC)c(O)c1 | n | n | n | n | 28.8 | 105.5 | n
c1cc2[nH]snc2c2nc(C3CC3)nc12 | n | n | n | n | n | n | x
CN(C(=O)COC(=O)/C=C/c1ccc(S(=O)(=O)N2CCc3ccccc32)cc1)C1CCS(=O)(=O)C1 (stereo unspecified) | n | n | n | n | n | n | x
CCCCCCC(=O)N(O)C1CC(=O)N(c2ccc(Br)cc2)C1=O (stereo unspecified) | n | n | n | n | n | n | x
O=C(Nc1ccc(F)cc1)c1ccccc1Oc1ccc(C(F)(F)F)cc1[N+](=O)[O-] | n | 97 | n | n | n | 106 | n
COc1ccccc1OCC(=O)N(Cc1nc(-c2ccc(Cl)cc2)no1)C(C)C | n | n | n | x | n | n | x
COc1ccc(C2(O)CC3CCC(C2)N3c2nc(C)cc(C)c2C#N)cc1 (stereo unspecified) | n | n | n | n | n | 101 | n
OC1(c2cccc(C(F)(F)F)c2)CCN(c2ncnc3c2[nH]c2ccc(F)cc23)CC1 | n | 88 | n | n | n | x | 102
CC(C)Oc1ccc(C(=O)NC2(C(F)(F)F)N=C3SCCN3C2=O)cc1 (stereo unspecified) | n | n | n | n | n | n | x
CCOc1ccc(NC(=O)COC(=O)CCS(=O)(=O)c2ccc(C)cc2)cc1 | n | n | n | n | n | n | x
Cc1ccc(O)c(-c2cc(C(=O)Nc3ccc(S(=O)(=O)N4CC(C)OC(C)C4)cc3)[nH]n2)c1 (stereo unspecified) | n | n | n | n | n | 99 | n
O=C(CCSCCC(=O)Nc1c(F)c(F)c(F)c(F)c1F)Nc1c(F)c(F)c(F)c(F)c1F | n | n | n | n | n | n | x
Cc1ccsc1/C=N/NC(=O)C1CC(=O)N(c2ccccc2)C1 (stereo unspecified) | n | n | n | n | n | n | x
Cn1c(=O)c(C(=S)NC(=O)C2CC2)c(N)n(Cc2ccccc2)c1=O | n | n | n | x | n | n | x
CN1CCc2nc(SCCOc3ccccc3)c(C#N)cc2C1 | n | n | n | x | n | n | x
Cc1cc(Nc2ccccc2)n(-c2cccc(Cl)c2)n1 | n | n | n | n | n | n | x
Cc1cccc(C(=O)NC(=S)NNC(=O)c2ccc(Cl)cc2)c1 | n | n | n | n | n | 107 | n
COc1ccccc1Nc1nc(NCC(C)C)nc(N)c1[N+](=O)[O-] | x | x | n | n | x | 100.6 | n
CCO[C@@H]1OC(C(=O)NCc2ccccc2)=C[C@H](c2coc3ccccc3c2=O)[C@H]1CCCO | n | n | n | n | n | n | x
CC1CCC(C(C)C)C(OC(=O)COC(=O)c2cc(O)ccc2N)C1 (stereo unspecified) | n | n | n | n | n | 105 | 109
COc1ccc(-c2nn(-c3ccccc3)cc2/C=N/NC(=O)c2ccc(Br)o2)cc1 | n | n | n | n | n | 107 | 127
O=C(Cn1ncc2c3ccccc3n(Cc3ccccc3)c2c1=O)NCc1ccco1 | x | x | n | n | x | 96 | n
CC(C)(C)c1ccc(C(=O)NC(=S)NNC(=O)c2cccs2)cc1 | n | n | n | n | n | 107 | 134
Cc1csc(NC(=O)CSc2nnc3c4ccccc4nc(C(C)(C)C)n23)n1 | n | n | n | 58 | 46 | 105 | 125
Cc1c(C(=O)NN2CCOCC2)oc2c1ccc1ccccc12 | n | n | n | n | n | n | x
COc1cc(-c2cc(C(=O)Nc3ccc(N4CCOCC4)cc3)c3ccccc3n2)cc(OC)c1OC | x | x | n | n | x | n | x

Compound activity from PubChem.
